TCR CD3 inh = inhibitors of human TCR-CD3 interaction, primary screen, biochemical, fluorescence, TAMRA-labeled TCR probe; 360,000 compounds, 0.37% hits; AID 651800, 2012; inhibition, % at 9.4 µM; in the data active = inhibition above about 19%;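 note: recombinant mutant TCR 2C K166C tagged with TAMRA read by polarization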
mABHD4 FP = ABHD4 inhibitors, primary screen, biochemical, fluorescence polarization, mouse; (Lyso)-N-acylphosphatidylethanolamine lipase (Mus musculus), Q8VD66; purified mABHD4, FP-Rh probe fluorescence polarization; inhibition, % at 8.92 µM; 370,000 compounds, 0.54% hits;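 active = inhibition exceeding the mean over every tested compound plus 3 SD, cut at about 30% in these data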
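assay system = mABHD4 protein | compound dosing = single nominal dose of 8.92 µM, 0.89% DMSO final | read-out basis = percent inhibition of probe binding, normalized to plate controls | schedule = Enzyme–compound pre-incubation 45 min, then probe 60 min, both 25 °C | detection = fluorescence polarization, excitation 525 nm, emission 598 nm, BODIPY TMR filters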
ARNT TACC3 PPI = disruptors of ARNT/TACC3 protein interaction, primary screen, biochemical, AlphaScreen, single concentration; Transforming acidic coiled-coil-containing protein 3 (Homo sapiens), Q9Y6A5; inhibition, % at 9.99 µM; 390,000 compounds, 0.66% hits; AlphaScreen His-ARNT PAS-B/GST-TACC3 binding, luminescence; TACC3 fragment carries E629A point mutation;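 active = mean inhibition of replicates at least 50% and at least half of replicates each reaching 50%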
SIAE primary = human SIAE inhibitors, primary screen, biochemical, fluorescence polarization, FP-Rh probe, 1536-well HTS. Sialate O-acetylesterase (Homo sapiens), Q9HAT2. SIAE FP-Rh probe binding. inhibition, % at 9.66 µM. 370,000 compounds, 0.69% hits. AID 1053197, 2014;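 active = inhibition above a cutoff: mean of compounds within the control limits plus 3 SD of those, cut at about 17% in these data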
HTRA1 inhibitor = HTRA1 serine protease inhibitors, primary screen, biochemical, fluorescence polarization, HTS; 340,000 compounds, 0.5% hits; recombinant HTRA1, FP-rhodamine activity-based probe; inhibition, % at 5.96 µM; in the data active = inhibition above about 36%
Target sequence (Q92743 whole entry, looked up): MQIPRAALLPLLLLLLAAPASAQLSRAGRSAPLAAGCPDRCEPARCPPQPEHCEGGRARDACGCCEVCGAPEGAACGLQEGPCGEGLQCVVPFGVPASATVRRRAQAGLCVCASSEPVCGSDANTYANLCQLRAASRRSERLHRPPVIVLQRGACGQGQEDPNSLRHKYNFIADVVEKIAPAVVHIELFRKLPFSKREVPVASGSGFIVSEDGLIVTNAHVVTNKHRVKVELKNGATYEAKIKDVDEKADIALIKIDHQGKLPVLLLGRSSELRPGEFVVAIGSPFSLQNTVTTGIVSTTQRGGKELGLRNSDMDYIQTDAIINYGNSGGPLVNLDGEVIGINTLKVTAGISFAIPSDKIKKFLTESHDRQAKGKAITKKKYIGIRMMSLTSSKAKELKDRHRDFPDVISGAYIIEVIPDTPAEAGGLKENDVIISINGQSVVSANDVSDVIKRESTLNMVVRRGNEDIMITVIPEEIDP
Numbers stand for hits; - = inactive; . = no result shown; + = active, no number. Compounds with a hit are over-represented: about 1.8% of the library has one in this group of screens.

SMILES	TCR CD3 inh	mABHD4 FP	ARNT TACC3 PPI	SIAE primary	HTRA1 inhibitor
CC(C)C#Cc1cnc2c(c1)C(=O)N([C@H](C)CO)C[C@@H](C)[C@@H](CN(C)C(=O)Nc1ccc(F)cc1)O2	.	.	-	.	.
Cc1sc2nc(-c3ccccn3)[nH]c(=O)c2c1-c1ccccc1	-	-	79	-	-
C[C@H]1CN([C@@H](C)CO)C(=O)c2cccc(NC(=O)C3CCCCC3)c2O[C@H]1CN(C)Cc1ccncc1	.	.	-	.	.
COc1ccc(OC)c(NC(=O)CSc2nn3c(=O)c(C)nnc3s2)c1	-	-	69	-	-
O=C(C[C@H]1CC[C@@H](NC(=O)Nc2cc(F)ccc2F)[C@H](CO)O1)Nc1ccc(-c2ccccc2)cc1	.	.	48	.	.
C[C@H](CO)N1C[C@H](C)[C@H](CN(C)Cc2ccncc2)OCCCC[C@H](C)Oc2ccc(N(C)C)cc2C1=O	.	.	-	.	.
C[C@H]1CN([C@@H](C)CO)C(=O)c2cc(NS(=O)(=O)c3ccc(Cl)cc3)ccc2O[C@H]1CN(C)S(=O)(=O)c1cccs1	.	.	-	.	.
OCCNc1nc(Nc2ccccc2OC(F)(F)F)nc(N2CCCC2)n1	-	-	-	-	-
CC(=O)N1[C@H](CO)[C@H](c2ccccc2)[C@@H]1CNC(=O)CN1CCOCC1	.	.	-	.	.
Nc1nc2ccc(C(=O)NCCOC(=O)C3CCCCC3)cc2s1	-	-	65.5	-	-
COc1cc(N=c2oc3c(C)ncc(CO)c3cc2C(N)=O)cc(OC)c1OC	-	-	35	-	-
CCN(CC)c1ccc(/C=N/NC(=O)c2c(Cl)cnn2C)c(O)c1	-	-	66	-	-
Nc1nonc1-n1nnc(C(=O)N/N=C/c2ccccn2)c1CNc1ccccc1	-	-	46.6	-	-
O=C(O)c1ccc(N/N=C/c2cc3ccccc3nc2Cl)cc1	-	-	-	-	-
C[C@@H]1CN([C@@H](C)CO)S(=O)(=O)c2ccc(C#Cc3ccc(F)cc3)cc2O[C@@H]1CN(C)C(=O)c1ccccn1	.	.	-	.	.
O=C(NC(c1ccccc1)c1ccccc1)c1cccc(S(=O)(=O)NCc2ccccc2)c1	-	-	+	-	-
Cc1cc(Nc2ccc(Br)cc2)n2nc(C)nc2n1	-	-	11	-	-
C[C@H](CO)N1C[C@H](C)[C@@H](CN(C)CC2CCOCC2)Oc2ncc(C#Cc3ccccc3)cc2C1=O	.	.	-	.	.
CC(C)(C)c1cc[n+](-c2[nH]c(=O)sc2/C=N/NC([S-])=Nc2ccccc2)cc1	-	-	-	-	-
COc1cc(/C=C/c2ccc3cccc(OC)c3n2)c(OC(C)=O)c([N+](=O)[O-])c1	-	-	-	-	-
c1ccc(CC2CCN(c3nc4ccccc4n4nnnc34)CC2)cc1	33	-	-	-	-
O=C([C@@H]1[C@@H](CO)[C@@H]2Cn3c(cccc3=O)[C@@H]2N1CC1CCCC1)N1CCCCC1	.	.	-	.	.
CCCc1c(C)[nH]c2ccc(C(=O)O)cc2c1=S	27	-	-	-	-
CC(=O)Nc1ccc(NC2=C/C(=N/S(=O)(=O)c3cccs3)c3ccccc3C2=O)cc1	-	34	-	-	.
N#C/C(=C\c1ccc(-c2cccc(Cl)c2)o1)C(=O)Nc1cccc2cccnc12	-	-	-	-	-
SMILES	TCR CD3 inh	mABHD4 FP	ARNT TACC3 PPI	SIAE primary	HTRA1 inhibitor
C=CCn1c(Cc2nc3ccc(Cl)cc3[nH]2)n[nH]c1=S	-	-	36	-	-
Cc1ccc(NS(=O)(=O)c2ccc(NC(=O)CSc3ccc(Cl)cc3)cc2)c(C)c1	23	-	-	-	-
C[C@H](CO)N1C[C@H](C)[C@H](CN(C)C(=O)C2CCCCC2)Oc2ncc(-c3ccncc3)cc2C1=O	.	.	-	.	.
CCN1[C@@H]2c3ccc(-c4cccc(C(=O)N(C)C)c4)c(=O)n3C[C@@H]2[C@@H](CO)[C@@H]1C(=O)OC	.	.	-	.	.
O=[N+]([O-])c1ccc(O)c(/C=N/Nc2ccccn2)c1	-	-	61.1	-	-
COc1ccc(S(=O)(=O)N(C)C[C@@H]2Oc3c(NC(=O)NC4CCCCC4)cccc3C(=O)N([C@@H](C)CO)C[C@@H]2C)cc1	.	.	-	.	.
O=[N+]([O-])c1ccc2c(c1)N([O-])C1(CCCCC1)[N+]2=O	-	53	.	-	.
CCN(CC)CCN1C(=O)C(=O)/C(=C(/O)c2c(C)[nH]c(C(=O)OC)c2C)C1c1ccccc1OC (stereo unspecified)	-	-	-	-	-
C[C@@H]1CN([C@@H](C)CO)C(=O)c2cc(NC(=O)NC3CCCCC3)ccc2O[C@H]1CN(C)Cc1ccc(C(=O)O)cc1	.	.	-	.	.
Oc1ccc(C=NNc2ccccn2)c(O)c1	-	-	60.3	-	-
c1ccc(CSc2ccc(-c3ccccn3)nn2)cc1	-	-	65	-	-
O=C(Oc1ccc2c3c(c(=O)oc2c1)CCCC3)c1cccs1	-	-	.	-	-
O=C(N/N=C/c1cc2c(c([N+](=O)[O-])c1)OCO2)c1ccncc1	-	-	-	-	-
Clc1nc(-c2ccccn2)nc2scc(-c3ccccc3)c12	-	-	60	-	-
COc1ccc(C(=O)NC(=S)NNC(=O)c2ccco2)cc1	-	-	-	-	-
O=C([C@@H]1[C@@H](CO)[C@@H]2Cn3c(cccc3=O)[C@@H]2N1CCC(F)(F)F)N1CCCCC1	.	.	9.3	.	.
O=C(Nc1nnc(C2=COCCO2)o1)c1ccc([N+](=O)[O-])cc1	-	-	41.5	-	-
Cc1cc(Cl)c(S(=O)(=O)Nc2ccc3c(c2)OCO3)cc1OCC(N)=O	-	-	-	-	-
C[C@H](CO)N1C[C@H](C)[C@@H](CN(C)C(=O)Nc2ccc3c(c2)OCO3)Oc2ccc(N(C)C)cc2C1=O	.	.	10	.	.
C[C@H](CO)N1C[C@H](C)[C@@H](CN(C)C(=O)CCC(F)(F)F)OCCCC[C@H](C)Oc2ccc(NC(=O)CCCN(C)C)cc2C1=O	.	.	24.9	.	.
O=C(NCCCn1ccnc1)Nc1cccc(Cl)c1	-	-	61	-	-
COCCNC(=O)C[C@@H]1C[C@H]2c3cc(NC(=O)c4ccc5c(c4)OCO5)ccc3O[C@H]2[C@H](CO)O1	.	.	-	.	.
NNc1ccc(S(=O)(=O)N2CCCCC2)cn1	-	-	54	-	-
Cc1ccc(/C=N/Nc2nncc(-c3ccccc3)n2)o1	-	-	-	-	.
COc1ccc(NC(=O)N(C)C[C@H]2OCCCC[C@@H](C)Oc3ccc(NS(=O)(=O)c4ccc(OC)cc4)cc3C(=O)N([C@@H](C)CO)C[C@H]2C)cc1	.	.	-	.	.
C[C@@H]1CN([C@H](C)CO)C(=O)Cc2cc(NC(=O)CCN3CCOCC3)ccc2O[C@H]1CN(C)C(=O)Nc1ccc2c(c1)OCO2	.	.	46	.	.
COc1cc(/C=N/Nc2nc3c(c(=O)n(C)c(=O)n3C)n2Cc2ccccc2)ccc1OC(=O)c1ccco1	-	-	-	21	-
CCN1CCN(C(=O)C(C)Nc2ccc(OC)cc2OC)CC1 (stereo unspecified)	-	-	42	-	-
Cc1ccc(C(=O)Sc2cccccc2=O)cc1	-	-	57	-	-
COc1ccc(C(=O)Oc2cccc3cccnc23)cc1[N+](=O)[O-]	-	-	56	-	-

Screening results (PubChem)
